Data as given in ChEMBL document CHEMBL1949570, “Quinoline- and isoquinoline-sulfonamide derivatives of LCAP as potent CNS multi-receptor-5-HT1A/5-HT2A/5-HT7 and D2/D3/D4-agents: the synthesis and pharmacological evaluation” (Bioorg Med Chem, 2012).
The source made the active and inactive calls. The rule behind the calls is not given here.

Columns and labels:
[1] = target: T1, 5-hydroxytryptamine receptor 1A (Rattus norvegicus, UniProt P19327); assay: Displacement of [3H]8-OH-DPAT from rat hippocampus 5-HT1A receptor by liquid scintillation counter; assay type: tissue-based
T1 sequence (P19327 whole entry): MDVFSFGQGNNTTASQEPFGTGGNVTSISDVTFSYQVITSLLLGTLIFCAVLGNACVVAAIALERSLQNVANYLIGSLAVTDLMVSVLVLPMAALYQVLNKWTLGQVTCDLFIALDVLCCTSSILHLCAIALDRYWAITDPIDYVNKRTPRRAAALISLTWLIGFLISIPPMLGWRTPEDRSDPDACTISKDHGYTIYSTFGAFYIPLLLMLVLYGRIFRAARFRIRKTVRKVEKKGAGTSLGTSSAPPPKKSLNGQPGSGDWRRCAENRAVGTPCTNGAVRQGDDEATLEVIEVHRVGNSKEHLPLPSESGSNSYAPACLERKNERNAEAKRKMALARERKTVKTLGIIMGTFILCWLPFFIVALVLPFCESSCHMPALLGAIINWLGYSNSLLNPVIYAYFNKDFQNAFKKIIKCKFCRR
Procedure, shortened: (§1)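 Competition binding. 5-HT1A: rat hippocampus, [3H]-8-OH-DPAT. 5-HT2A: rat cortex, [3H]-ketanserin. D2: rat striatum, [3H]-spiperone. 5-HT6: human receptor stably in HEK293, [3H]-LSD. 5-HT7: human receptor stably in HEK293, [3H]-5-CT. Vacuum filtration on GF/B filters, ice-cold washes, scintillation counting.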

[2] = target: 5-hydroxytryptamine receptor 2A (Rattus norvegicus, UniProt P14842); assay: Displacement of [3H]Ketanserin from rat cortex 5-HT2A receptor by liquid scintillation counter; procedure, shortened: as §1
Mus musculus [3] = assay: […] activity in ip dosed Swiss albino mouse assessed as inhibition of DOI-induced head twitches administered 20 mins before DOI challenge measured for 20 mins; assay type: functional; settings: for ED50: read-out: ID50 (the source's name)
[4] = target: 5-hydroxytryptamine receptor 7 (Homo sapiens, UniProt P34969); assay: Displacement of [3H]5-CT form human cloned 5HT7 receptor expressed in human HEK293 cells by liquid scintillation counter; assay type: cell-based; procedure, shortened: as §1
[5] = target: 5-hydroxytryptamine receptor 6 (Homo sapiens, UniProt P50406); assay: Displacement of [3H]-LSD from human full length cloned 5HT6 receptor expressed in human HEK293 cells by liquid scintillation counter; assay type: cell-based; procedure, shortened: as §1
Mus musculus [6] = assay: Antipsychotic activity in CD1 mouse assessed as reduction in spontaneous locomotor activity measuring number of crossings at 0.5 to 1 mg/kg every 5 mins for 1 hr; assay type: functional, organism-based
Procedure, shortened: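 Male CD-1 mice; compound or reference ip 30 min before test plus vehicle. After 30 min habituation in individual cages, crossings counted over 1 h, recorded every 5 min; mean ± SEM; one-way ANOVA, Bonferroni.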

Mus musculus [7] = species: Mus musculus; assay: Antipsychotic activity in CD1 mouse assessed as inhibition of MK-801-induced hyperactivity measuring number of crossings measured every 5 mins for 1 hr; assay type: functional, organism-based
Procedure, shortened: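 Male CD-1 mice, one per cage, habituated 30 min; photobeam crossings (ambulation) then counted over 1 h, logged every 5 min. Drugs suspended in 1% aqueous Tween 80 and given ip at 10 ml/kg, 30 min before test. For hyperactivity, MK-801 (0.2 mg/kg, in distilled water) was given ip 15 min before test. 5–10 mice/dose; mean ± SEM, one-way ANOVA with Bonferroni test.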

[8] = target: D(3) dopamine receptor (Homo sapiens) (UniProt P35462); assay: Displacement of [3H]-methylspiperone from human cloned dopamine D3 receptor expressed in HEK293 cells at 10 '-7 M by liquid scintillation counter; assay type: cell-based
[9] = target: T2, D(4) dopamine receptor (Homo sapiens) (UniProt P21917); assay: Displacement of [3H]-methylspiperone from human cloned dopamine D4 receptor expressed in HEK293 cells at 10 '-7 M by liquid scintillation counter; assay type: cell-based
T2 sequence (whole entry): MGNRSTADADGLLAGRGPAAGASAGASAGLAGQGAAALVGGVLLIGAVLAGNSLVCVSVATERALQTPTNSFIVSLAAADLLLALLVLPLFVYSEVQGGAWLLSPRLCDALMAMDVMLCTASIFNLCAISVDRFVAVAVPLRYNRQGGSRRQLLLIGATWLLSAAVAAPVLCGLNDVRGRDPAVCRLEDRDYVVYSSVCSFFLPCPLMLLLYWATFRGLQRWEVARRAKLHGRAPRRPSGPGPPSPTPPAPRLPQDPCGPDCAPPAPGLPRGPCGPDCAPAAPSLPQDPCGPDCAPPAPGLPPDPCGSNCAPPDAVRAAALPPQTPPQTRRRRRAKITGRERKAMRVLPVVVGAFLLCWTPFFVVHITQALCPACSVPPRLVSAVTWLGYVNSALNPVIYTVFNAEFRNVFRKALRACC

[10] = target: D(3) dopamine receptor (Homo sapiens) (UniProt P35462); assay: Displacement of [3H]-methylspiperone from human cloned dopamine D3 receptor expressed in HEK293 cells at 10 '-6 M by liquid scintillation counter; assay type: cell-based
[11] = target: T2, D(4) dopamine receptor (Homo sapiens); assay: Displacement of [3H]-methylspiperone from human cloned dopamine D4 receptor expressed in HEK293 cells at 10 '-6 M by liquid scintillation counter; assay type: cell-based
Mus musculus [12] = assay: Antidepressant activity in mouse assessed as spontaneous locomotor activity 10 to 30 mg/kg; assay type: functional, organism-based
Procedure, shortened: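 Swiss albino mice given the forced swim doses ip 30 min before; placed individually in cages and channel crossings counted from 2 to 6 min with a multichannel activity monitor, matching the swim test observation period.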

Mus musculus [13] = assay: […] activity in Swiss albino mouse assessed as inhibition of apomorphine-induced climbing behavior administered 10 mins before apomorphine challenge measured for 2 mins; assay type: functional
Procedure, shortened: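 Male Swiss albino mice; compounds ip in 1% Tween 80 suspension, 10 min before apomorphine 3 mg/kg. Climbing time (2–4 paws on bar wall) recorded for 2 min starting 20 min after apomorphine.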

[14] = Selectivity ratio of compound Ki for rat hippocampus 5-HT1A receptor to human 5HT7 receptor; assay type: tissue-based
Procedure, shortened: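 Ratio of Ki values from competition binding: rat hippocampus 5-HT1A with [3H]-8-OH-DPAT versus human 5-HT7 in HEK293 with [3H]-5-CT; Ki by Cheng–Prusoff from 7–9 concentrations in triplicate.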

D(2) dopamine receptor = D(2) dopamine receptor (Rattus norvegicus, UniProt P61169); assay: Displacement of [3H]-spiperone from rat striatum dopamine D2 receptor by liquid scintillation counter; procedure, shortened: as §1
Chain of D(2) dopamine receptor (P61169 whole entry): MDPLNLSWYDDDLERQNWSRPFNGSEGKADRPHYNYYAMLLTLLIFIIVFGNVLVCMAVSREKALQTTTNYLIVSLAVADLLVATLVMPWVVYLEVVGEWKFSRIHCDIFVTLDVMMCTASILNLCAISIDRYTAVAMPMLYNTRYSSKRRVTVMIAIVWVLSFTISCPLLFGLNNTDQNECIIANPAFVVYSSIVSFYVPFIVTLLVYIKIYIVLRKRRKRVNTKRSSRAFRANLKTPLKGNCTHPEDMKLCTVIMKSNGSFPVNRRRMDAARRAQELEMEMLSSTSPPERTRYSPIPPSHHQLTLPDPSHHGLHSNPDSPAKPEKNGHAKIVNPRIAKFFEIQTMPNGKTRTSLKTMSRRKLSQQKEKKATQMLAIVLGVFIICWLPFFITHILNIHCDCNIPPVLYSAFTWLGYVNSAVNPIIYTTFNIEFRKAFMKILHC

Chain of 5-hydroxytryptamine receptor 2A (P14842 whole entry): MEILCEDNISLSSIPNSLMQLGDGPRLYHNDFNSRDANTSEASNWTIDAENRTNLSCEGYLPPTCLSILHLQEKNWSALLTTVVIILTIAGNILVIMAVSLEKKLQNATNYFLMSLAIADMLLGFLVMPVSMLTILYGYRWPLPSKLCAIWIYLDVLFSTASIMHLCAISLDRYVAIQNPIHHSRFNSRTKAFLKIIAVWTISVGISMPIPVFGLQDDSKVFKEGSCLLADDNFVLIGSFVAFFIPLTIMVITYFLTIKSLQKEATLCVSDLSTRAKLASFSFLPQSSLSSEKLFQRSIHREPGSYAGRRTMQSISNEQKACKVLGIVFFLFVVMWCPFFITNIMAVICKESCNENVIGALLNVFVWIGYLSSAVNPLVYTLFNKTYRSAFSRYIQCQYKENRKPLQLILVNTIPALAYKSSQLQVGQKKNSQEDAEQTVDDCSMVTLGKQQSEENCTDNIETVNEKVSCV
Chain of D(3) dopamine receptor (Homo sapiens) (P35462 whole entry): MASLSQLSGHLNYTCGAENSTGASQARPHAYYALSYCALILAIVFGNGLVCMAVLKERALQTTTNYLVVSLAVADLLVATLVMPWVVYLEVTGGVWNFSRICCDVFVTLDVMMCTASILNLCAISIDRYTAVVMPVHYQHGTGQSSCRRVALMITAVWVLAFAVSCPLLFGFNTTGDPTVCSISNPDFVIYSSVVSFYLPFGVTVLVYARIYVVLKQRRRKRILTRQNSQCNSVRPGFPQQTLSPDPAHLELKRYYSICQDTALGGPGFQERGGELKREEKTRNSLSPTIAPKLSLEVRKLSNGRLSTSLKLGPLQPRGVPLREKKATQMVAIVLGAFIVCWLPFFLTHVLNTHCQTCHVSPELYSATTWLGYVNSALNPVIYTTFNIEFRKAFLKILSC
Chain of 5-hydroxytryptamine receptor 7 (P34969 whole entry): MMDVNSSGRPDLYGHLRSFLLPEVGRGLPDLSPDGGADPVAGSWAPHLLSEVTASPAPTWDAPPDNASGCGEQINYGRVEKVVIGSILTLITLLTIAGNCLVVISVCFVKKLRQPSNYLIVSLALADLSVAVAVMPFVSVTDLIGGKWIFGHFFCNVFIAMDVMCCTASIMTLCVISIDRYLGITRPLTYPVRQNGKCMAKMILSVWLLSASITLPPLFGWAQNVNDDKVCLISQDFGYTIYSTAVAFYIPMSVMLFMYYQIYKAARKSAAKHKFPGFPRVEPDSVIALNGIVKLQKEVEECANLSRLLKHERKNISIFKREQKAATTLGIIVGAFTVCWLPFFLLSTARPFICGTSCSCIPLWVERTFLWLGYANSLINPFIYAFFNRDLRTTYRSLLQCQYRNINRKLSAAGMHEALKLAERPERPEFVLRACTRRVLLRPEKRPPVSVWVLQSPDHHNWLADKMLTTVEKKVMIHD
Chain of 5-hydroxytryptamine receptor 6 (P50406 whole entry): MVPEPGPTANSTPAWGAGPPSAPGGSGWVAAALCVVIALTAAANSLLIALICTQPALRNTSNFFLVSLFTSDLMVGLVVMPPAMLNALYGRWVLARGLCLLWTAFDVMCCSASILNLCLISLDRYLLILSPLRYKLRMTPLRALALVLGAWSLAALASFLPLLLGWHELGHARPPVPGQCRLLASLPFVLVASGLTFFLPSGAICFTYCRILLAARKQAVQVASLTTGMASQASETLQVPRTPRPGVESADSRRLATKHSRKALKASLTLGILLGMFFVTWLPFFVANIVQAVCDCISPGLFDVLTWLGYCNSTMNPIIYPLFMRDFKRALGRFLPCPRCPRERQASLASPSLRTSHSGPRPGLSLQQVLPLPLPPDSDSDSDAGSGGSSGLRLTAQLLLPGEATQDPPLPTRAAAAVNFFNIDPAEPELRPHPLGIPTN

SMILES | Ki [1] [nM] | Ki [2] [nM] | inhibition [8] [%] | inhibition [9] [%] | inhibition [10] [%] | other results
O=S(=O)(NCCCCCN1CCN(c2ccc(Cl)cc2)CC1)c1cnc2ccccc2c1 | 5800 | 114 |  |  |  | 
O=C(c1ccc(F)cc1)C1CCN(CCn2c(=O)[nH]c3ccccc3c2=O)CC1 [KETANSERIN] |  |  |  |  |  | ED50 (Mus musculus [3]): 0.12 mg/kg
O=S(=O)(NCCCCN1CCN(c2ccc(Cl)cc2)CC1)c1cncc2ccccc12 | 1000 | 211 |  |  |  | 
O=S(=O)(NCCCCN1CCN(c2ccc(Cl)cc2)CC1)c1ccc2cccnc2c1 | 868 | 63 |  |  |  | Ki [4]: 381 nM; Ki [5]: 1730 nM
O=C(CCCN1CCC(O)(c2ccc(Cl)cc2)CC1)c1ccc(F)cc1 |  |  |  |  |  | Activity (Mus musculus [6]): Active; inhibition (Mus musculus [7]): Dose-dependent effect
O=S(=O)(NCCCCN1CCN(c2cccc(Cl)c2)CC1)c1cnc2ccccc2c1 |  | 22 | 70 | 30 | 94 | 
O=S(=O)(NCCCCN1CCN(c2ccc(Cl)cc2)CC1)c1cnc2ccccc2c1 | 771 | 56 | 46 | 37 | 82 | inhibition [11]: 78%
O=S(=O)(NCCCCN1CCN(c2cccc(Cl)c2)CC1)c1ccc2ccccc2c1 | 497 | 22 |  |  |  | 
Cl.O=S(=O)(c1cnc2ccccc2c1)N1CCC(CCN2CCN(c3ccc(Cl)cc3)CC2)CC1 | 8300 | 31 | 52 | 63 | 90 | Ki [4]: 40 nM; Ki [5]: 24800 nM; inhibition (Mus musculus [3]): Dose-dependent effect; ED50 (Mus musculus [3]): 5.12 mg/kg; Activity (Mus musculus [12]): inactive; inhibition (Mus musculus [13]): Dose-dependent effect; ED50 (Mus musculus [13]; read-out: ID50 (the source's name)): 25 mg/kg; Ratio Ki [14]: 207; inhibition [11]: 90%; Ki (D(2) dopamine receptor): 56 nM
O=S(=O)(c1ccc2cccnc2c1)N1CCC(CN2CCN(c3ccc(Cl)cc3)CC2)CC1 | 338 | 761 |  |  |  | 
